This note sets out measurements from ChEMBL document CHEMBL4433206, “Novel Lysine-Based Thioureas as Mechanism-Based Inhibitors of Sirtuin 2 (SIRT2) with Anticancer Activity in a Colorectal Cancer Murine Model” (J Med Chem, 2019).

Active and inactive are the calls of the source. No cut-off for these calls is given here.

For series [1], the target named is T1, NAD-dependent protein deacetylase sirtuin-2 (Homo sapiens, UniProt Q8IXJ6).
T1 sequence (Q8IXJ6 whole entry): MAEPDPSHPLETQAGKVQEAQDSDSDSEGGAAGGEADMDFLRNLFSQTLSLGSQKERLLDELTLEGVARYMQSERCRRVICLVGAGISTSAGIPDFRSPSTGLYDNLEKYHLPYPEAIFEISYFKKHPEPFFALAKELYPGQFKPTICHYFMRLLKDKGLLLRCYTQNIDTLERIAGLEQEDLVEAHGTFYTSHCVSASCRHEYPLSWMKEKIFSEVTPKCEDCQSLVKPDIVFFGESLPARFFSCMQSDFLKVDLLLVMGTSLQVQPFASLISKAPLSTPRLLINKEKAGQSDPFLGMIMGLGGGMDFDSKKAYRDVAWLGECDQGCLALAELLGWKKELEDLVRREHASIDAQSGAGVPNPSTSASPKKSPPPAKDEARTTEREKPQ
Nature of the series: Inhibition of recombinant human N-terminal His6-tagged/SUMO-fused SIRT2 (38 to 356 residues) expressed in Escherichia coli BL21 assessed as reduction in deacetylase activity using acetylated H3K9 as substrate preincubated for 15 mins followed by substrate addition and measured after 6 mins by UV-HPLC analysis.

For series [2], the system named is MDA-MB-231. Nature of the series: Growth inhibition of human MDA-MB-231 cells after 72 hrs by CellTiter-Blue assay. The format is functional. The settings on record: MDA-MB-231, 72 h. Background: The colour change of resazurin is a common sign of viable cells or microbes.
Series [3] has as its target T2, NAD-dependent protein deacetylase sirtuin-1 (Homo sapiens, UniProt Q96EB6).
T2 sequence (Q96EB6 whole entry): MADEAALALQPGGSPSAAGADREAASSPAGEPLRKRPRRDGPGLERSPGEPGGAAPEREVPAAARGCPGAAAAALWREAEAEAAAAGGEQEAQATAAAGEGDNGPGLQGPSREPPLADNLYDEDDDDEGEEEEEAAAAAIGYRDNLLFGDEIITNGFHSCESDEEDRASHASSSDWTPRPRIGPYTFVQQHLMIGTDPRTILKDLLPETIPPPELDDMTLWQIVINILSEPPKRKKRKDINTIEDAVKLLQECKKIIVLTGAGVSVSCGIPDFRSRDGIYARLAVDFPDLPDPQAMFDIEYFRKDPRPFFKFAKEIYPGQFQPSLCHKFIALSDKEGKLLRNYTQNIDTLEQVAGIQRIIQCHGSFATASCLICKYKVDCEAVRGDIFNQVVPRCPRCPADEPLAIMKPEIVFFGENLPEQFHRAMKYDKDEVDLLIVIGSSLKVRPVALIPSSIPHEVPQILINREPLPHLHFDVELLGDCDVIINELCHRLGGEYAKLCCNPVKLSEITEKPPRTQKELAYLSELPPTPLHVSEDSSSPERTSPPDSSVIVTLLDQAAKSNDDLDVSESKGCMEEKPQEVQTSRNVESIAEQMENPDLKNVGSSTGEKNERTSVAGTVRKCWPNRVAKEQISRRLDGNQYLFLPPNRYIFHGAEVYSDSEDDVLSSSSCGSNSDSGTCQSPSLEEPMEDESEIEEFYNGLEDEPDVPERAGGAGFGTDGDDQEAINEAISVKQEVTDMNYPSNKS
Nature of the series: Inhibition of human SIRT1 deacetylase activity using acetylated H3K9 as substrate preincubated for 15 mins followed by substrate addition and measured after 3 mins by UV-HPLC analysis.

In series [4] the test system is HCT-116. Nature of the series: Antitumor activity against human HCT116 cells harboring KRAS G13D mutant xenografted in NSG mouse assessed as tumor growth inhibition by measuring reduction in tumor volume at 100 mg/kg, ip administered daily for 12 days and measured post-last dose relative to control. The class given is functional. The settings on record: HCT-116, ip, 288 h, read-out: TGI. Summed up:
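NSG mice, female and male, about 4–8 weeks old, were implanted with 1 × 10⁶ HCT116 cells on both sides of the abdomen. Tumours grew 3–5 days until visible. Compound was given ip daily for 12 days in vehicle containing 10% DMSO and 10% Kolliphor EL (dosing solution 10 mg/mL); control mice received vehicle. Tumour volume was measured daily; tumours were excised and weighed on the last day. Unpaired two-tailed t-test.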
(In general: In xenograft studies the graft and the host belong to different species.)

Series [5] relates to SW948. As to the kind of experiment: Growth inhibition of human SW948 cells after 72 hrs by CellTiter-Blue assay. The format is functional. The conditions noted are these: SW948, 72 h.
In series [6] the test system is MDA-MB-468. Nature of the series: Growth inhibition of human MDA-MB-468 cells after 72 hrs by CellTiter-Blue assay. The class given is functional. The conditions noted are these: MDA-MB-468, 72 h.
Series [7] in a line: Toxicity in NSG mouse xenografted with human HCT116 cells harboring KRAS G13D mutant assessed as body weight loss at 100 mg/kg, ip administered daily for 12 days measured during compound dosing. The conditions noted are these: in vivo, 288 h.
In series [8] the target is T3, NAD-dependent protein deacetylase sirtuin-1 (Homo sapiens) (UniProt Q96EB6).
T3 sequence (whole entry): T2 sequence (Q96EB6 whole entry)
Nature of the series: Inhibition of SIRT1 in human HCT116 cells assessed as increase in acetylated p53 K382 level at 25 uM after 6 hrs by Western blot analysis. The format is cell-based. In general terms: Immunoblotting shows a protein as a band on a membrane.

The subject of series [9] is HCT-116. As to the kind of experiment: Inhibition of anchorage-independent cell growth in human HCT116 cells assessed as reduction in colony formation incubated for 5 days followed by compound re-addition and measured after 9 to 11 days by nitro blue tetrazolium chloride-based soft agar colony formation assay. The format is functional. Summed up: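 HCT116 cells were mixed at 500 cells/mL into 0.3% agar growth layer over a 0.6% agar base layer (McCoy's medium, 10% calf serum). Both layers held inhibitor at 2.5–50 μM final. Wells were run in triplicate at 37 °C. Inhibitor-containing growth layer was added again at day 5. At 9–11 days, nitro blue tetrazolium was added overnight and colonies were imaged and counted.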

A short description of series [10]: Cytotoxicity against human HME1 cells after 72 hrs by CellTiter-Blue assay. The format is cell-based. Summed up:
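Cells were seeded per well (HCT116 1000; MDA-MB-231, MDA-MB-468, NCI-H23, A549, SW948 2000; MCF7, BxPC-3, HME1 3000) and left 20 h at 37 °C. Inhibitor was added at 1–100 μM final for 72 h at 37 °C. CellTiter-Blue was then added for 4 h, and fluorescence was read at ex 560/em 590 nm.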

Series [11] relates to MCF7. Nature of the series: Growth inhibition of human MCF7 cells after 72 hrs by CellTiter-Blue assay. The settings on record: MCF7, 72 h. The format is functional.
In series [12] the target is T4, NAD-dependent protein deacetylase sirtuin-2 (Homo sapiens) (UniProt Q8IXJ6).
T4 sequence (whole entry): T1 sequence (Q8IXJ6 whole entry)
As to the kind of experiment: Inhibition of SIRT2 in human HCT116 cells assessed as increase in alpha-tubulin acetylation at 50 uM incubated for 6 hrs by DAPI staining-based laser scanning confocal microscopic analysis. The class given is cell-based. In a few lines:
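HCT116 cells were seeded at 400 000 on poly-D-lysine-coated glass-bottom dishes and grown 24 h. Cells were treated with DMSO or inhibitor for 6 h at 37 °C, fixed in ice-cold methanol, and blocked in TBS/0.1% Triton X-100/5% BSA. They were stained with anti-acetyl α-tubulin (1:100, overnight, 4 °C), then Cy3 anti-mouse, and mounted with DAPI. Imaging was by confocal microscopy.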

In series [13] the test system is BXPC-3. As to the kind of experiment: Growth inhibition of human BxPC3 cells after 72 hrs by CellTiter-Blue assay. The conditions noted are these: BXPC-3, 72 h. The class given is functional.
The test system of series [14] is HCT-116. As to the kind of experiment: Growth inhibition of human HCT116 cells after 72 hrs by CellTiter-Blue assay. The format is functional. The settings on record: HCT-116, 72 h.

The IC50 is the midpoint of a concentration-inhibition curve. What is called GI50 is the concentration giving 50% growth inhibition.

In the case of `CCCCCCCCNC(=S)NCCCC[C@H](NC(=O)OCc1ccccc1)C(=O)Nc1ccccc1`, the IC50 in [1] amounted to 0.061 µM; in series [3], 11 µM. The 50% growth inhibitory concentration (GI50) in series [2] stood at 27.2 µM; in series [5], 30 µM; in [6], 26.1 µM; in series [9], 7.4 µM; in [11], 42.6 µM; in [13], 72.4 µM. The compound further yielded a concentration for 50% growth inhibition (GI50) in series [14] of 58.9 µM. In addition, the inhibition in vivo at 100 mg/kg in [4] was 80%. Moreover, the Activity result in [7] and in [10] was “Non-Toxic” in each case. In addition, the inhibition result in [8] is “inactive”. The inhibition result in series [12] is “Active”.
As to `CCCCCCCCCCNC(=S)NCCCC[C@H](NC(=O)OCc1ccccc1)C(=O)Nc1ccccc1`, the half-maximal inhibitory concentration (IC50) in [1] was 0.15 µM; in [3], above 200 µM. For the same compound, the concentration for 50% growth inhibition (GI50) came out at 14.8 µM in series [2]; 12.8 µM in series [5]; 13.4 µM in series [6]; 7 µM in series [9]; 18.4 µM in [11]; 24.3 µM in series [13]. In series [14], the 50% growth inhibitory concentration (GI50) came to 54.4 µM. The inhibition in vivo at 100 mg/kg in series [4] is 37%. For the same compound, the Activity result in series [7] and in [10] was “Non-Toxic” throughout. Also, in series [8], the inhibition entry was “inactive”. Moreover, the inhibition entry in series [12] was “Active”.
